Test results taken from the array DNA melting data of Ke et al. (doi:10.1101/2024.01.08.574731).

Columns and labels:
[1] = folding enthalpy; higher = less favourable; fluorescence melt of hairpins on a sequencing array, two-state fit; conditions: sodium 0.088 M
In short: (§1)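 On a sequenced MiSeq flow cell, library hairpins with annealed Cy3 and quencher oligos were imaged for Cy3 fluorescence in 2.5 °C steps up to 60 °C, in 50 mM Na-HEPES pH 8.0, 25 mM NaCl. Normalisation used pre-quench Cy3 and control constructs. Bootstrapped two-state fits gave melting temperature and folding enthalpy, combined by inverse variance across four replicates and with fitted temperatures raised by 9.35 °C to match UV melts.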

[2] = melting temperature; fluorescence melt of hairpins on a sequencing array, two-state fit, raised by 9.35 °C to match UV melts; conditions: sodium 0.088 M
In short: as §1

Sequence	folding enthalpy [1]	Tm [2]
GTCTAGACGAAAGTCGAC (((..(((....))))))	-54.8 kJ/mol	39.6 °C
GCGACTGGAAACAGTCAC (.(((((....))))).)	-60.3 kJ/mol	48.2 °C
GATCCCGAAAGGGCATC ((((((....))).)))	-71.2 kJ/mol	42.1 °C
GCGGGGGGAAACCCCCAC (.(((((....))))).)	-47 kJ/mol	46 °C
GGGTAGGGAAACCTACCC (((((((....)))))))	-213 kJ/mol	64 °C
GCAACCGAAAGGTGTGC ((((((....))).)))	-97.2 kJ/mol	52.4 °C
GGCCTAGGAAACTAAGCC (((.(((....))).)))	-84 kJ/mol	38.2 °C
GCTGTCCGAAAGGAGAGC (((.(((....))).)))	-142 kJ/mol	57 °C
GATCTCGTATGAGATC ((((((....))))))	-195 kJ/mol	59.2 °C
GAAGGGAAACCTTC (((((....)))))	-87.2 kJ/mol	42.5 °C
GATGTTGGAAACAATGTC ((..(((....)))..))	-71.4 kJ/mol	31.1 °C
GCTTCACGAAAGTGCAGC (((.(((....))).)))	-116 kJ/mol	51.6 °C
GTCGAGCGAAAGCTTGAC (((.(((....))).)))	-148 kJ/mol	63.9 °C
GATCGGCGGCCCGATC ((((((....))))))	-148 kJ/mol	55.5 °C
GAACGTGAAAACGTTC ((((((....))))))	-142 kJ/mol	58.1 °C
GCCGAATCGAAAGATGGC (((..(((....))))))	-110 kJ/mol	46.2 °C
GATCTAGAGCTAGATC ((((((....))))))	-123 kJ/mol	39.4 °C
GAGTCGGGAAACCGGCTC (((.(((....))).)))	-139 kJ/mol	61.1 °C
GGACTCGCGAAAGCGTCC (((..(((....))))))	-54.8 kJ/mol	39.1 °C
GCTACCGAAAGGTTAAGC ((((((....)))..)))	-81.9 kJ/mol	39.4 °C
GATCTGAGTCCAGATC ((((((....))))))	-126 kJ/mol	46.7 °C
GATCATGGGATGATC ((((((...))))))	-128 kJ/mol	44.6 °C
GTACGCGGAAACACGCAC ((.((.(....).)).))	-52.5 kJ/mol	31.1 °C

Sequence	folding enthalpy [1]	Tm [2]
GCGGAAGGCCGC ((((....))))	-90.9 kJ/mol	53.1 °C
GATCTCGGGAGAGATC ((((((....))))))	-174 kJ/mol	63.2 °C
GCTCCGCGAAAGCTGTGC ((.(.((....)).).))	-62.5 kJ/mol	41.2 °C
GGTCGAACGAAAGTTACC (((..(((....))))))	-49.1 kJ/mol	26.6 °C
GACGTACCGAAAGGTGTC (((..(((....))))))	-93.9 kJ/mol	41.9 °C
GGGACCGAAAGGTAACCC ((((((....)))..)))	-79.3 kJ/mol	46.1 °C
GAACTGGGAAACTAGTTC (((((.(....).)))))	-159 kJ/mol	42.4 °C
GTACTCGGAAACGAATAC (((.(((....))).)))	-74.3 kJ/mol	33.5 °C
GATAAGACGAAAGTCATC (((..(((....))))))	-63.7 kJ/mol	26.7 °C
GATCACCTCTGTGATC ((((((....))))))	-177 kJ/mol	55 °C
GCGGGCGAAAGCCGCCGC ((((((....)))..)))	-47.2 kJ/mol	61.7 °C
GCGGCCGCGAAAGCGCGC (((..(((....))))))	-48.7 kJ/mol	59.5 °C
GTAAACGGAAACGTTCAC ((.((((....)))).))	-98.7 kJ/mol	32.4 °C
GATCAGCGCGCTGATC ((((((....))))))	-180 kJ/mol	67.4 °C
CGCGGGAAAGCCCGCG ((((((....))))))	-155 kJ/mol	68.1 °C
GTCGTCGGAAACGACAAC ((.((((....)))).))	-54.5 kJ/mol	47.4 °C
GCCAGGCGAAAGCTCGGC (((..((....))..)))	-160 kJ/mol	59.8 °C
GCCTCAGGAAACTGGGGC (((.(((....))).)))	-175 kJ/mol	56 °C
GATCAATTTCTTGATC ((((((....))))))	-164 kJ/mol	43.3 °C
GTCAGCGGAAACGTTGAC ((((.((....)).))))	-182 kJ/mol	52.9 °C
GCGAGGCGAAAGCCGGGC ((..(((....)))..))	-87.1 kJ/mol	65.7 °C
GATCACGACGGTGATC ((((((....))))))	-158 kJ/mol	59.8 °C
GAAAGGAAACTTTC (((((....)))))	-70.5 kJ/mol	30.4 °C

Sequence	folding enthalpy [1]	Tm [2]
GCACAGCGAAAGCAATGC (((..((....))..)))	-45.6 kJ/mol	37.3 °C
GCCGCGCGAAAGCGTCGC ((..(((....)))..))	-42.1 kJ/mol	58 °C
GTCTCGCGAAAGCGTGAC (((.(((....))).)))	-120 kJ/mol	60.7 °C
GTACTCGAAAGAGTGTAC ((((((....)))..)))	-52.8 kJ/mol	35.9 °C
GACTCCGAAAGGAGAGTC ((((((....)))..)))	-53.9 kJ/mol	43 °C
GAGATCGGAAACAATCTC (((((.(....).)))))	-64.1 kJ/mol	32.5 °C
GTACGCGGAAACACGTAC (((((.(....).)))))	-143 kJ/mol	47.9 °C
GATATCCGAAAGGACATC (((.(((....))).)))	-92.1 kJ/mol	38.9 °C
GATCTAGTCTAGATC ((((((...))))))	-143 kJ/mol	41.1 °C
GCTCCGGGAAACTGGAGC (((((.(....).)))))	-191 kJ/mol	60.1 °C
GATCATTAGATGATC ((((((...))))))	-122 kJ/mol	44.4 °C
GTTTGGCGAAAGCCAAC (((.(((....))))))	-46.2 kJ/mol	48.7 °C
GCAAAGCGAAAGCTCGGC ((..(((....)))..))	-69.3 kJ/mol	36.5 °C
GTCGACGAAAGTCGCGAC ((((((....)))..)))	-52.5 kJ/mol	57.4 °C
GCCTTCGAAAGAAGCGGC ((((((....)))..)))	-75.9 kJ/mol	47.2 °C
GGGCGCGAAAGCGGGCCC ((((((....)))..)))	-56.1 kJ/mol	64.8 °C
GACGTGACGAAAGTCGTC (((..(((....))))))	-59.5 kJ/mol	49.4 °C
GAGCCCGAAAGGGGACTC ((((((....)))..)))	-79 kJ/mol	47.8 °C
GCTTAGCGAAAGCAAAGC ((((.((....)).))))	-98.9 kJ/mol	59.8 °C
GAGGAAGGAAACTTCTTC ((.((((....)))).))	-70 kJ/mol	33.9 °C
GCGGTGGGAAACCACTGC ((.((((....)))).))	-163 kJ/mol	60.4 °C
GATTACGAAAGTAGAATC ((((((....)))..)))	-60.3 kJ/mol	27.4 °C
GCCCTGCGAAAGCCAGGC (((..((....))..)))	-65.6 kJ/mol	53 °C

Sequence	folding enthalpy [1]	Tm [2]
GGTCGTGAAAACGACC ((((((....))))))	-143 kJ/mol	69.2 °C
GCTGCTGGAAACAGTAGC (((.(((....))).)))	-181 kJ/mol	54.3 °C
GGCCGCGGAAACGCAGCC (((.(((....))).)))	-160 kJ/mol	61.3 °C
GACCGCGAAAGCGCAGTC ((((((....)))..)))	-68.1 kJ/mol	38 °C
GCCGAAGCGAAAGCTGGC (((..(((....))))))	-132 kJ/mol	57.1 °C
CGCCGCGGAAACGCAGCG (((.(((....))).)))	-157 kJ/mol	59 °C
GCCTTTGGAAACAAAAGC ((.((((....)))).))	-51 kJ/mol	29.3 °C
GACTCGGGAAACCGGGTC (((.(((....))).)))	-170 kJ/mol	55.1 °C
GTATTGGGAAACCAGTAC (((.(((....))).)))	-114 kJ/mol	40 °C
GCCGGCGAAAGCCGTGGC ((((((....)))..)))	-54.6 kJ/mol	58.4 °C
GTAGCGTCGAAAGACTAC (((..(((....))))))	-38.7 kJ/mol	24.7 °C
GTTCTTCGAAAGAACAAC (((.(((....))).)))	-62.5 kJ/mol	32 °C
GGCTGCCGAAAGGCCGCC (((.(((....))).)))	-77.4 kJ/mol	65 °C
GATCACCGGCGTGATC ((((((....))))))	-158 kJ/mol	54.7 °C
GGCATACGAAAGTAAGCC (((.(((....))).)))	-155 kJ/mol	54 °C
GATCGACGGTCGATC ((((((...))))))	-183 kJ/mol	51.2 °C
CGTGCCGGAAACGGTACG (((.(((....))).)))	-135 kJ/mol	60.3 °C
CGCACGGAAACGTCGGCG ((((((....)))..)))	-100 kJ/mol	46.6 °C
TCCGTGAAAACGGA (((((....)))))	-75.2 kJ/mol	53.8 °C
GCAACACGAAAGTGGTGC (((.(((....))).)))	-135 kJ/mol	68.6 °C
GCATGGCGAAAGCTGTGC (((..((....))..)))	-132 kJ/mol	59.9 °C
GGGGTGGGAAACCACCTC (.(((((....))))).)	-67.6 kJ/mol	55.2 °C
GACCTTGGAAACAAGGCC (.(((((....))))).)	-71.9 kJ/mol	45.2 °C
